Measurements from PMC5034689 (Molecular Metabolism, 2016).

Experiments:
lean/CD-fed mice = assay: Single dose of TNP in chow; format: in vivo; conditions: single dose 20 mg/kg BW
In short: (§1)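 Chow-fed lean or DIO mice (n = 4/group) received one 20 mg/kg injection, were fasted 5 h, then given GTT (glucose 2 g/kg i.p., tail-vein glucometer from time 0). Mice were then sacrificed for tissues and cardiac-puncture serum. Insulin was measured by ultra-sensitive ELISA and TAG by a metabolic core. Akt S473 was immunoblotted (T308 also in IWAT), with densitometry n = 3.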

CYP1A2 = target: T1, CYP1A2 (Homo sapiens, UniProt P05177); assay: CYP450 inhibition in human hepatic microsomes, CYP1A2; format: in vitro ADME; conditions: liver microsomes
T1 sequence (P05177 1-516): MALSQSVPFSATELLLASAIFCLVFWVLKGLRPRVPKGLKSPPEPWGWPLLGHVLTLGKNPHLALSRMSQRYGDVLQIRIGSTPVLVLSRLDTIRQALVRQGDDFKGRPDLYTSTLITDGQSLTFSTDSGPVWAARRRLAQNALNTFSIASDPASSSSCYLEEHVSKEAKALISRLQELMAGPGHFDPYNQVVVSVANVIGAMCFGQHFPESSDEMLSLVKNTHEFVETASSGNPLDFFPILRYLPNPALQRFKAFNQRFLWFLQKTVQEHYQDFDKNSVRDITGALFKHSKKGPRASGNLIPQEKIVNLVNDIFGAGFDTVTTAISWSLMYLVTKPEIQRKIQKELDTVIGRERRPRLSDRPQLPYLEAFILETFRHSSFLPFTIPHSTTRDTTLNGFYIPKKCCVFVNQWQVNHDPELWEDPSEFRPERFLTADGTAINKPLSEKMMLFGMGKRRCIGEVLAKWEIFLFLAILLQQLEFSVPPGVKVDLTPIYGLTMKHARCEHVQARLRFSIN

[1] = tested on: human promyelocytic leukemia (HL60) cells; conditions: cited from earlier work
CYP3A4 = CYP3A4 (Homo sapiens, UniProt P08684); assay: CYP450 inhibition in human hepatic microsomes, CYP3A4; format: in vitro ADME; conditions: liver microsomes, probe midazolam (hydroxylation to 1′-hydroxymidazolam)
CYP3A4, sequence (P08684 whole entry): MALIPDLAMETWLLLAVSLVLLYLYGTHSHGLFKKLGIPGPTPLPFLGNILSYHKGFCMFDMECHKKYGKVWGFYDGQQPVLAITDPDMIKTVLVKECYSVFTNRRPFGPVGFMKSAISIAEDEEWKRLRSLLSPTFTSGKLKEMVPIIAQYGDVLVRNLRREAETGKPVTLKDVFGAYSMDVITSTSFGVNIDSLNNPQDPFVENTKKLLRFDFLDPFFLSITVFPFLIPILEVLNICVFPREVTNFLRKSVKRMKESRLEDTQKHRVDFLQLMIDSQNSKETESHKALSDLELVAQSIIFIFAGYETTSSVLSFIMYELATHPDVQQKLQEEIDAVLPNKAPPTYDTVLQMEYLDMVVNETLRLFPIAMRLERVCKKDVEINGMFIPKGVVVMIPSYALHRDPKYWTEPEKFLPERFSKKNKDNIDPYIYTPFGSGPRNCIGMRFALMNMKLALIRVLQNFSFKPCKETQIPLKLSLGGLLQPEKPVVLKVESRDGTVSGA

71 unrelated kinases = conditions: cited from earlier work
MIN6 cells = conditions: cited from earlier work
HFD-fed mice = assay: Long-term TNP for protection against DIO; format: in vivo, C57BL6 mice
In short: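 Male C57BL6 mice, chow-fed to 2 months of age, started HFD together with daily injections (10 mg/kg; vehicle DMSO:Tween 80:water 1:1:8) for 10 weeks, n = 6/group, 23 °C. Body weight was recorded weekly. In week 5, CLAMS ran 36 h acclimatization then 48 h of VO2, VCO2 and locomotor recording. RER = VCO2/VO2, and EE was normalized to lean mass. Week-7 food intake was measured by BioDAQ (2 days acclimatization, 4 days recorded).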

IP6K1-KO mice = assay: Long-term TNP for reversal of DIO in IP6K1-KO mice; format: in vivo
In short: (§2)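 Inbred IP6K1-KO mice (seventh generation) and WT littermates, n = 4/group, received HFD for 8 weeks, then daily injections (10 mg/kg) with continued HFD for 10 weeks. GTT was done at week 5: 5 h fast, glucose 2 g/kg i.p., tail-vein glucometer readings including time 0. After 10 weeks, fat, lean and fluid masses were measured by LF-NMR, and mice were sacrificed after a 5 h fast.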

PP-IP5K = conditions: cited from earlier work
cortical neurons = conditions: cited from earlier work
DIO WT mice = assay: Long-term TNP for reversal of DIO in WT mice; format: in vivo
In short: as §2

Recombinant human IP6K1 = Recombinant human IP6K1 (Homo sapiens, UniProt Q92551); assay: IP6K1 activity assay in vitro, SDS-PAGE assay; format: biochemical; conditions: TNP 1 μM
Recombinant human IP6K1, sequence (Q92551 whole entry): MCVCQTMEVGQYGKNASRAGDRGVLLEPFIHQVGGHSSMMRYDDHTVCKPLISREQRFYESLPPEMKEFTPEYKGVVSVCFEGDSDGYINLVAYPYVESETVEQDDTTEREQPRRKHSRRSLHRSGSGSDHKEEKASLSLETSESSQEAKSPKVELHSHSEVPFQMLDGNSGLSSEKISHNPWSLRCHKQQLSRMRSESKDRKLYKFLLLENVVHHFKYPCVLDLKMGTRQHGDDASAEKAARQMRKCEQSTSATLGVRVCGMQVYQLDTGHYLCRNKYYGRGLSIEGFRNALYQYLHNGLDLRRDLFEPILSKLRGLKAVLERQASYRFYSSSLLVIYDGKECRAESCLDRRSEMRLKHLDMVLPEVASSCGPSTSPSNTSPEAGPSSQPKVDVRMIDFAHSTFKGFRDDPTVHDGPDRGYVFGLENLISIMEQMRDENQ
In short: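 Recombinant human IP6K1 (100 ng, purified from E. coli) was incubated in 20 mM Tris pH 7.4 with 5 mM MgCl2, 5 nmol IP6, 1 mM ATP and 1 mM DTT. DMSO or 1 μM test compound was added. IP6 conversion to 5-IP7 was resolved and read by SDS-PAGE.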

DIO mice = assay: Single dose of TNP in DIO mice; format: in vivo
In short: as §1

IP3-3K = conditions: PC12 cells, enhances neurite outgrowth; cited from earlier work
CYP2D6 = CYP2D6 (Homo sapiens, UniProt P10635); assay: CYP450 inhibition in human hepatic microsomes, CYP2D6; format: in vitro ADME; conditions: liver microsomes, probe bufuralol (hydroxylation to 4′-hydroxybufuralol)
CYP2D6, sequence (P10635 whole entry): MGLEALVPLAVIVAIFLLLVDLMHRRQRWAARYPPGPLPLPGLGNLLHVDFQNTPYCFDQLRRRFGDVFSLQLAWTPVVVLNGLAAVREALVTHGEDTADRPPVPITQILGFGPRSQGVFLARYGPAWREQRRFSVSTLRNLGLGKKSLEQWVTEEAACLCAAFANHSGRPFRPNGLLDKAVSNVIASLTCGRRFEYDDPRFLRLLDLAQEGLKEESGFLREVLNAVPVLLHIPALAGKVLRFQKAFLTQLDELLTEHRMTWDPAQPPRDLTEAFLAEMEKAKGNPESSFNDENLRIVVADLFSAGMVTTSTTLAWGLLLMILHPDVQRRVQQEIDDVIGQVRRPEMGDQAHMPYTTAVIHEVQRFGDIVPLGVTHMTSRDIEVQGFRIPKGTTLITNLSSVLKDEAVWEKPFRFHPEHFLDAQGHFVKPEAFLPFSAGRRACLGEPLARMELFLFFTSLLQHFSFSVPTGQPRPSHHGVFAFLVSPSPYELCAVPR

[2] = Hepatic microsomal stability, human; format: in vitro ADME; conditions: liver microsomes, pH 7.4
In short: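 Test compound (1 μM) was incubated with liver microsomes (1 mg/ml) and 1 mM NADPH in 100 mM potassium phosphate, pH 7.4. Aliquots were taken at 0, 5, 10, 20, 40 and 60 min and analysed by LC-MS/MS. Loss of parent was expressed as half-life.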

[3] = Plasma and tissue availability after a single intraperitoneal TNP injection; format: in vivo, mice
In short: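 Chow-fed mice received a single i.p. injection (20 mg/kg) in DMSO:Tween 80:water (1:1:8). Plasma levels were followed 1–6 h after dosing. Liver, skeletal muscle, white and brown adipose tissue and brain were collected 6 h after dosing to measure tissue concentrations.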

[4] = 10 mg/kg BW daily, 5th week, CLAMS
[5] = 10 mg/kg BW daily, 10 weeks, WT
[6] = 10 mg/kg BW daily, 10 weeks, WT, vs vehicle
[7] = after 5 weeks of TNP treatment, WT

O=[N+]([O-])c1ccc(CNc2nc(NCc3cccc(C(F)(F)F)c3)nc3[nH]cnc23)cc1 [TNP, N6-(4-nitrobenzyl)-N2-(3-(trifluoromethyl)benzyl)-9H-purine-2,6-diamine]
Akt phosphorylation at S473 in liver and EWAT (lean/CD-fed mice): does not alter | Glucose disposal (GTT) (lean/CD-fed mice): does not influence | inhibition at 10 μM (CYP1A2): 86% | Ca2+ levels [1]: slightly elevates | inhibition at 10 μM (CYP3A4): 98% | Effect on 71 unrelated kinases (71 unrelated kinases): does not influence | Insulin secretion (MIN6 cells): reduces insulin secretion | Lean mass (HFD-fed mice; 10 mg/kg BW daily): unaltered | Average RER (HFD-fed mice; [4]): unaltered | Average activity (HFD-fed mice; [4]): unaltered | Energy expenditure (EE) (HFD-fed mice; [4]): higher EE especially during nighttime | VO2 consumption (HFD-fed mice; [4]): higher VO2 consumption | Daily energy intake (HFD-fed mice; 10 mg/kg BW daily, 7th week, vs vehicle): similar | Glucose disposal following glucose (GTT) and insulin injections (ITT) (HFD-fed mice; 10 mg/kg BW daily, 8th and 9th week): efficient glucose disposals | Body weight gain (HFD-fed mice; 10 mg/kg BW daily, after 10 weeks (injection stopped)): 2.9 g | Body weight (HFD-fed mice; 10 mg/kg BW daily, after 10 weeks of HFD and TNP): 27.8 g | Glucose disposal following glucose injection (GTT) (HFD-fed mice; 2 weeks after TNP withdrawal): efficient glucose disposal | Body weight gain (HFD-fed mice; 18-week, eight weeks after TNP withdrawal): 19.3 g | Body weight (HFD-fed mice; 18-week, eight weeks after TNP withdrawal, HFD continued): 44.3 g | Glucose tolerance (GTT) (HFD-fed mice; four weeks after TNP withdrawal): become glucose intolerant | Body weight (HFD-fed mice; onset of the experiment (before treatment)): 24.9 g | Weight gain during the withdrawal period (HFD-fed mice; weeks 10 to 18, TNP-withdrawn mice): 16.4 g | TNP mediated weight loss (IP6K1-KO mice; 10 mg/kg BW daily, 10 weeks): resistant to Rev-TNP mediated weight loss | Total fat, lean, and fluid masses (IP6K1-KO mice; 10 mg/kg BW daily, 10 weeks): unaltered | Body weight (IP6K1-KO mice; 10 mg/kg BW daily, after 10-week of treatment): ~33 g | Glucose disposal (GTT) (IP6K1-KO mice; after 5 weeks of TNP treatment): not altered | Effect on the 1-IP7 generating enzyme PP-IP5K (PP-IP5K): does not influence | Cytosolic Zn2+ levels (cortical neurons): slightly elevates | Testis morphology (DIO WT mice; 10 mg/kg BW daily, 10 weeks, DIO mice): unaltered | Serum insulin level (DIO WT mice; 10 mg/kg BW daily, 10 weeks, HFD-fed WT): reduces serum insulin level | Serum cholesterol level (DIO WT mice; [5]): reduces serum cholesterol level | UCP1 expression (DIO WT mice; [5]): enhances UCP1 expression | Liver weight (DIO WT mice; [6]): substantially less | Total fat mass (QNMR) (DIO WT mice; [6]): significantly less | Histological morphology and weight of heart and kidney (DIO WT mice; 10 mg/kg BW daily, 10 weeks, vs vehicle): similar | Reduction in body weight vs vehicle (DIO WT mice; 10 mg/kg BW daily, after 10-week of treatment, WT): ~10 g | Body weight (DIO WT mice; 10 mg/kg BW daily, after 10 weeks of injection, DIO WT): 36.9 g | Fasting blood glucose (DIO WT mice; [7]): reduces fasting blood glucose | Glucose disposal (GTT) (DIO WT mice; [7]): enhances glucose disposal | CA1 neuronal density (DIO WT mice; long-term TNP treatment, WT and IP6K1-KO mice, stereological analysis): did not significantly alter | IP6K1 activity (Recombinant human IP6K1): inhibits IP6K1 activity | Blood glucose level (DIO mice; single dose 20 mg/kg BW): significantly reduces | Glucose tolerance (GTT) (DIO mice; single dose 20 mg/kg BW): significantly improves | HFD induced increase in serum insulin (DIO mice; single dose 20 mg/kg BW): slightly reduces | Serum TAG level (DIO mice; single dose 20 mg/kg BW): does not influence | Serum cholesterol, HDL, and LDL levels (DIO mice; single dose 20 mg/kg BW): slightly reduces | Increase in Akt S473 phosphorylation in IWAT, soleus muscle and liver (DIO mice; single injection 20 mg/kg BW, phospho S473/total Akt, ImageJ): 2–3 fold | Concentrations at which TNP inhibits IP3-3K (IP3-3K): 20 to 40 µM | inhibition at 10 μM (CYP2D6): 76% | half-life at 1 μM [2]: 0.533 h | Crossing of the BBB ([3]; mice): does not efficiently cross the BBB | half-life ([3]; mouse, plasma, ip, 20 mg/kg): ~6 h | TNP concentration in plasma ([3]; single dose 20 mg/kg i.p., chow fed mice, 1–6 h post-treatment): 5 to 10 µM
